# Screening data from PubChem.
# Arrestin-AP2 inh: inhibitors of beta-arrestin/AP2 binding, primary screen, biochemical, GPCR trafficking, flow cytometry. beta-arrestin 1 C-terminal peptide binding to AP2 beta2-adaptin appendage (human). FITC-arrestin peptide / GST-AP2 beads; AP2 beta2 appendage carries R879A mutation. inhibition, % at 10 µM. actives 0.31% (n = 340,000);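 active = inhibition above a set limit, near 3 SD of compounds lacking own fluorescence, cut at about 54% in these data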
#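 System: GST-AP2 R879A bound to glutathione beads, E. coli-expressed. Also added: 50 nM FITC-arrestin peptide. Schedule: compound with beads 12 min RT, then probe 1 h RT. Signal: bead flow cytometry, FITC channel. Read-out basis: percent response.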
# CendR NRP1 mod: modulators of CendR peptide binding to NRP-1, primary screen, biochemical, fluorescence polarization, uHTS; inhibition, % at 25 µM; actives 0.85% (n = 360,000); Neuropilin-1 (Homo sapiens), O14786; FAM-RPARPAR peptide binding to NRP-1;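 active = inhibition or corrected inhibition above about 18%, plus a signal ratio from 0.5 to 1.5, limit read from the data, passing the limit was not always enough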
# ADAM10 inh: human ADAM10 inhibitors, primary screen, biochemical, QFRET, HTS. AID 720582, 2013. actives 0.62% (n = 370,000). recombinant ADAM10, EDANS/DABCYL FRET peptide cleavage, 3 h. inhibition, % at 7 µM;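 active = inhibition above a per-campaign cutoff equal to the mean of compounds falling between control-based bounds plus 3 SD, cut at about 20% in these data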
# ADAM17 inh: ADAM17 inhibitors, primary screen, biochemical, QFRET; actives 0.83% (n = 370,000); recombinant ADAM17, EDANS/DABCYL FRET peptide cleavage; AID 720648, 2013; inhibition, % at 6.95 µM; Disintegrin and metalloproteinase domain-containing protein 17 (Homo sapiens), P78536;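 active = inhibition above the mean of compounds lying between control limits plus 3 SD, set per campaign, cut at about 8.5% in these data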
# CaV13 FRET inh: Primary screen for inhibitors of IQ motif and Ca2+-dependent inactivation inhibitor domain binding in CACNA1D, Förster resonance energy transfer in living cells, …; HEK cells, CFP/YFP FRET ICDI-IQ, plate reader, 10 min; percent FRET-ratio fall versus neutral wells; inhibition, % at 12.3 µM; actives 0.098% (n = 340,000);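 active = mean replicate inhibition of at least 30% and at least 1% of replicates passing that level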
# FAS-TE inh: FAS thioesterase domain inhibitors, primary screen, biochemical, fluorescence intensity, uHTS; inhibition, % at 15 µM; actives 0.67% (n = 360,000); Fatty acid synthase (Homo sapiens), P49327; recombinant FAS-TE, OMFH fluorogenic substrate, fluorescence endpoint;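 active = compounds whose normalised, plate-corrected inhibition of enzyme fluorescence in the single-dose primary screen is 50% or more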
# Target sequence (P49327 whole entry, looked up, the tested form may be a part): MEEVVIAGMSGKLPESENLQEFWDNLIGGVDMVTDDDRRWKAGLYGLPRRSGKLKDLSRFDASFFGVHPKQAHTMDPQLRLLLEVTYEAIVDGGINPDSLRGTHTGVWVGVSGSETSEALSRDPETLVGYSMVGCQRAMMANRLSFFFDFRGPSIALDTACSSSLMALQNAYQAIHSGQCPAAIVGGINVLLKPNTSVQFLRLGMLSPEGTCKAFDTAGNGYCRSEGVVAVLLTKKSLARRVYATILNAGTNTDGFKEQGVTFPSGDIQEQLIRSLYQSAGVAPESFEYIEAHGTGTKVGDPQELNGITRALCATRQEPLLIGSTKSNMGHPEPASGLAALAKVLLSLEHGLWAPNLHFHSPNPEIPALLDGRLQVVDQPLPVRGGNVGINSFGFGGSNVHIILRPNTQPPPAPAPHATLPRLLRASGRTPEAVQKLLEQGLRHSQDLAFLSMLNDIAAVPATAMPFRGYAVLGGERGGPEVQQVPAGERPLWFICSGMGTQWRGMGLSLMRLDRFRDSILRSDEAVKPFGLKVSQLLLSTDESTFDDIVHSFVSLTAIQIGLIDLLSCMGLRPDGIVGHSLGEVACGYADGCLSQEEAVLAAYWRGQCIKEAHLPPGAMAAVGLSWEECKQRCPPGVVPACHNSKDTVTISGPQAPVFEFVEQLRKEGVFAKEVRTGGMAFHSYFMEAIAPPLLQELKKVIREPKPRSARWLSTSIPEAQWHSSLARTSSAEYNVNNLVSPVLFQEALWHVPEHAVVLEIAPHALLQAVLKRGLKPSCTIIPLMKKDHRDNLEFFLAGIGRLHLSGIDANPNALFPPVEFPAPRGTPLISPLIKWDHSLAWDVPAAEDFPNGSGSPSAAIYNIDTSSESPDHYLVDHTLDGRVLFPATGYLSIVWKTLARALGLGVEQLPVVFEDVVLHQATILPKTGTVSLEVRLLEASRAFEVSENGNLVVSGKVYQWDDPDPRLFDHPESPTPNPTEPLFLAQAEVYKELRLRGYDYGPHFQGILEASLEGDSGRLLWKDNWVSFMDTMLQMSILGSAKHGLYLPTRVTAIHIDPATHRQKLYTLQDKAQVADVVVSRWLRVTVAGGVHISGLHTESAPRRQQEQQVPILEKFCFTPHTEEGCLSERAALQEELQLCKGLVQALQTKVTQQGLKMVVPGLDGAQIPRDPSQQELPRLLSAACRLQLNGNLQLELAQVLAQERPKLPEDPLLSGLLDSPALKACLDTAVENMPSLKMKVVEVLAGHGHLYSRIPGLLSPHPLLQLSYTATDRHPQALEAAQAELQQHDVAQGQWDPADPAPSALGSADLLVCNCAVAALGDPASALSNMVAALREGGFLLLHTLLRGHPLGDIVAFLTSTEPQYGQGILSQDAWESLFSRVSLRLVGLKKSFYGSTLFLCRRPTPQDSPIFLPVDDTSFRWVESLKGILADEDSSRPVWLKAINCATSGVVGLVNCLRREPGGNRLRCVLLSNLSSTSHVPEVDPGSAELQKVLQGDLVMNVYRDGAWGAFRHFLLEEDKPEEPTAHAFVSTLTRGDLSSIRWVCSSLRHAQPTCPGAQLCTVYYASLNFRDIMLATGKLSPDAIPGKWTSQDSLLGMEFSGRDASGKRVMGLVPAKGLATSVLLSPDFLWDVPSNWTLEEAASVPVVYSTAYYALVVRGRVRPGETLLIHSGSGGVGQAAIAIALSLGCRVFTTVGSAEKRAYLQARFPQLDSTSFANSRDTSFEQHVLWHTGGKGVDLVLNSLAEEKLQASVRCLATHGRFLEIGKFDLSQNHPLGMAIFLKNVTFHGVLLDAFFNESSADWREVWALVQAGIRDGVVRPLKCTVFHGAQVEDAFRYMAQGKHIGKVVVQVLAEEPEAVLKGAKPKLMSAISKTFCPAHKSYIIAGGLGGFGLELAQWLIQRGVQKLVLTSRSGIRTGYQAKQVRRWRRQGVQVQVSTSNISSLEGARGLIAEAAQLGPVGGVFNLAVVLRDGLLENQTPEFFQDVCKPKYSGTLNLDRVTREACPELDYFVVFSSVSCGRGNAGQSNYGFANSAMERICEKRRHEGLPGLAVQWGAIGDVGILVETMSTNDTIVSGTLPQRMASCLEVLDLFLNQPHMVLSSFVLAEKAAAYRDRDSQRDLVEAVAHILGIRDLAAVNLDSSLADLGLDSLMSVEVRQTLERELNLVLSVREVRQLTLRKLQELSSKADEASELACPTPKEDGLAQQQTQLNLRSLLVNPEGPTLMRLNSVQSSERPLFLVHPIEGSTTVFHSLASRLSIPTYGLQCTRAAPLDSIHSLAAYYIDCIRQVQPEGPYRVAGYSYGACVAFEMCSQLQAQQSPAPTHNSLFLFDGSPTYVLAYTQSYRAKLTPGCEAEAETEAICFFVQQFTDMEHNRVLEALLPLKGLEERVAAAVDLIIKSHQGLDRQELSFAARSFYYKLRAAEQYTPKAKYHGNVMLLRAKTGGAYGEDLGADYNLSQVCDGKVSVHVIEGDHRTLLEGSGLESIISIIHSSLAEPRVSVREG
# FAS-TE conf: FAS thioesterase domain inhibitors, confirmation, biochemical, fluorescence intensity, single concentration; shares compounds with FAS-TE inh; recombinant FAS-TE, OMFH fluorogenic substrate; inhibition, % at 15 µM; actives 45% (n = 2,300); AID 624325, 2012;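 active = compounds inhibiting the enzyme by at least 50% at 15 µM in any one of the replicates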
# A number is an active result; – = inactive; · = not tested or not shown. Only some compounds are listed: those with a hit (about 2.9% of all), similar ones and a draw of the others.
SMILES,Arrestin-AP2 inh,CendR NRP1 mod,ADAM10 inh,ADAM17 inh,CaV13 FRET inh,FAS-TE inh,FAS-TE conf
Cc1cc(C)c(OCC(=O)Nc2ccc(NC(=O)c3ccco3)cc2)c([N+](=O)[O-])c1,–,–,–,–,–,–,·
CCN(CC(=O)Nc1cccc(OC)c1)CC(=O)Nc1ccccc1C,–,–,–,–,–,–,·
COc1ccccc1NS(=O)(=O)c1ccc2oc(SCc3ccc(F)cc3)nc2c1,–,–,–,–,–,–,·
COC1=CC(=O)C(O)=C(CCCCCCC/C=C/CCCCCCCC2=C(O)C(=O)C=C(OC)C2=O)C1=O,–,–,·,·,·,–,·
Cc1ccc(N2C(=O)[C@@H]3[C@H](C2=O)C2c4ccccc4C=NN2[C@@H]3C(=O)c2ccc(Cl)cc2)cc1 (some centres undefined),–,–,–,–,–,82,–
CCCCCC(C)NC(=O)CN1C(=O)NC(C)(c2ccc3ccccc3c2)C1=O (centres undefined),–,–,–,–,·,–,·
CC(NC(=O)CC(c1ccccc1)c1cc(Cl)ccc1O)c1ccccc1 (centres undefined),–,–,–,–,–,50,–
COc1ccc(Cl)cc1-c1cc(C(=O)NCc2ccc(C(F)(F)F)cc2)[nH]n1,·,–,–,–,–,56.3,55.5
FCCCOc1ccc(-c2ccnc(-c3ccccc3)n2)cc1,–,–,–,–,·,54,–
O=C(Nc1ccc(C(F)(F)F)cc1)OC1CC2CC1[C@H]1CCCCN1C2 (some centres undefined),·,·,–,–,·,·,·
COc1ccc(-c2nn(-c3ccccc3)cc2/C=C/C(=O)O)cc1[N+](=O)[O-],–,–,–,–,–,53,62
COC(=O)c1cc(C(=O)OCC(=O)NC2CCCC2)cc([N+](=O)[O-])c1,–,–,–,–,–,61,64
O=C(NCCc1c[nH]c2ccccc12)OCc1cn(Cc2ccccc2Cl)nn1,·,·,–,–,·,·,·
COc1cccc(C2c3c(C)nn(-c4ccc([N+](=O)[O-])cc4)c3N=C3C(=O)Nc4ccccc4N32)c1 (centres undefined),–,–,–,–,–,72,–
O[C@@H]1CN(CC2CCCCC2)[C@@H](c2ccccc2)C[C@H]1n1cc(-c2ccc(F)cc2)nn1,·,–,–,–,–,–,·
CC[C@@]12C(=O)N(c3cccc(Br)c3)C(=O)N1[C@H](c1ccc(Cl)cc1)[C@@H]1C(=O)N(C3CCCCC3)C(=O)[C@@H]12,–,–,–,–,–,87,–
CCOC(=O)C1=CCC(c2ccccc2)N(S(=O)(=O)c2ccccc2C)C1 (centres undefined),·,–,–,–,–,–,·
Cc1cccn2c(=O)c(/C=C(\C#N)S(=O)(=O)c3ccccc3)c(N3CCCCC3)nc12,–,–,–,–,–,54,–
CCc1ccccc1NC(=S)N1CCN(c2cccc(OC)c2)CC1,–,–,–,–,–,–,·
COc1ccc(-c2csc3ncnc(N4CCN(S(=O)(=O)c5cccc(C(F)(F)F)c5)CC4)c23)cc1,–,–,–,–,–,50.1,–
CC1(C)CC2CC(C)(CN2S(=O)(=O)c2ccc(C(=O)Nc3ccc(S(=O)(=O)N4CCOCC4)cc3)cc2)C1 (centres undefined),–,–,–,–,–,58,–
O=C(Nc1ccc(OC(F)(F)F)cc1)Nc1nc2ncccn2c1-c1ccc(C(F)(F)F)cc1,·,·,–,–,·,·,·
C[C@@H]1CCCCO[C@H](CN(C)C(=O)Nc2cccc3ccccc23)[C@@H](C)CN([C@H](C)CO)C(=O)c2cc(NC(=O)c3ccccc3)ccc2O1,·,–,–,–,–,78,–
CC1(C(=O)O)CCCN1C(=O)c1cc2ccccc2s1 (centres undefined),·,–,–,–,–,–,·
O=C(O)c1ccc(N/N=C/c2ccc(-c3ccc(Cl)cc3Cl)o2)cc1,–,–,–,–,–,75,78
